# NR2E3 ag-1 = human photoreceptor-specific nuclear receptor agonism; Q9Y5X4; CHO-S Gal4-NCOR/VP16-NR2E3 two-hybrid, luciferase; inhibition of corepressor binding, % at 3.98 µM; hit rate 0.35% among 360,000;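 active means inhibition above the mean of all tested compounds plus 3 SD, cut at about 70% in these data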;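 further: 0% = DMSO with NR2E3 transfected cells and 100% = cells lacking NR2E3 construct; higher means lower luciferase signal from less NR2E3 corepressor binding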
# Target sequence (Q9Y5X4 whole entry, looked up, the tested form may be a part): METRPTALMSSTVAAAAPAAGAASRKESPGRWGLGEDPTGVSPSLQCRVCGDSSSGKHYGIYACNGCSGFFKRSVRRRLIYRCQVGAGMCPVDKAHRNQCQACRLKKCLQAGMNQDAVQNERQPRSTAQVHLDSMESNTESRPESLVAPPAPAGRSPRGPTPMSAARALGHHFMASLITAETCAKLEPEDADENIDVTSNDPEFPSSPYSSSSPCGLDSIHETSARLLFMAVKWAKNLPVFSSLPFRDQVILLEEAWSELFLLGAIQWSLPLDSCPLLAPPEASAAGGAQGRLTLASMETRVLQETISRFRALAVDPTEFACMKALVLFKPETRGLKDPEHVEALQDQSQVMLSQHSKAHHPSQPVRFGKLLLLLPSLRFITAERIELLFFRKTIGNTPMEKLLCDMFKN
# 697 NFkB inh = lowers PMA/ionomycin-induced NF-kB signal in 697 B cells | 697 B-cell NF-kB luciferase reporter, 16 h | inhibition, % at 4 µM | hit rate 0.33% among 330,000 | AID 435022; in the data active means inhibition above about 35%
# Jurkat NFkB inh = lowers PMA/ionomycin-induced NF-kB signal in Jurkat cells; AID 435003; PMA/ionomycin-induced NF-kB luciferase reporter, luminescence; hit rate 0.53% among 330,000; inhibition, % at 4 µM; in the data active means inhibition above about 50%
# MPTP block = permeability transition pore inhibition; hit rate 1.4% among 360,000; inhibition, % at 10 µM; isolated mouse mitochondria, Ca2+ swelling absorbance, 30 min;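 active means inhibition of 50% or more, scaled per plate between neutral and stimulator controls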;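 further: 0% = DMSO wells given calcium and 100% = 1 mM EGTA wells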
# NR2E3 ag-2 = agonists of human nuclear receptor NR2E3; GST-NR2E3/biotin-RetCOR TR-FRET, 1536-well; hit rate 0.12% among 320,000; inhibition of corepressor binding, % at 4.78 µM;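 active means percent inhibition above the cutoff of mean plus 3 SD of all tested compounds, set per screening campaign, cut at about 20% in these data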;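 further: 0% = DMSO wells and 100% = biotin wells as full block of FRET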
#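 System: GST-tagged NR2E3 plus biotinylated RetCOR corepressor; Buffer or medium: pH 7.5 Tris-based buffer; Probe or stimulus: RetCOR corepressor, biotinylated, 7 nM; Doses: compound at 4.8 µM, single dose; Schedule: 5 h incubation at 4 °C; Technique: time-resolved FRET; Evaluation: percent inhibition of TR-FRET ratio; Replication: one well per compound, singlicate testing.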
# aDG glyco up = increases alpha dystroglycan glycosylation; activation, % at 10 µM; hit rate 0.22% among 360,000; AID 624168; Pro5-aDG cells, alpha-DG glycosylation AlphaScreen (IIH6); 0% Pro5, 100% B10-LARGE cell signal;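 active means activation of at least 8% versus controls, or a plate z-score of at least 8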;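 further: Pro5 are CHO cells carrying HIG-tagged alpha-DG that lacks glycosylation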
# 697 NFkB conf = inhibitors of the PMA/ionomycin-induced NF-kB reporter in 697 B cells, retest. shares compounds with 697 NFkB inh. 697 B-cell NF-kB luciferase, 16 h. inhibition, % at 4 µM. hit rate 35% among 2,000. AID 449746; in the data active means inhibition mostly above about 28%, no sharp cut-off; inactive means mostly below about 22%
# Starred values were filed as active, the others as inactive; i = inactive; x = no result given. Only some compounds are listed: those with a hit (about 2.4% of all), similar ones and a draw of the others.
SMILES,NR2E3 ag-1,697 NFkB inh,Jurkat NFkB inh,MPTP block,NR2E3 ag-2,aDG glyco up,697 NFkB conf
O=C(CSc1nnnn1-c1ccccc1)Nc1ccc(Cl)cc1,-19,17,4,4,0,0,x
COc1ccc(CCNC(=O)Cc2ccc([N+](=O)[O-])cc2)cc1OC,-28,11,-5,0,-3,0,x
COc1ccc(-n2c(-c3ccc(Br)cc3)c[n+]3c2CCc2ccccc2-3)cc1,-12,101*,25,37,3,0,47*
Cn1ccc(NC(=O)Nc2cccc([N+](=O)[O-])c2)n1,2,17,-3,4,2,0,x
Nc1ccc(Cc2nc3cc4ccccc4cc3[nH]2)cc1,x,i,-83,x,-1,x,-344
CC(C)CN(C(=O)COC(=O)C12CC3CC(CC(C3)C1)C2)c1c(N)n(Cc2ccccc2)c(=O)[nH]c1=O,-29,50*,14,0,-3,0,52*
COc1ccc(C(=O)Nc2nc3ccccc3s2)cc1,-144,-373,-140,2,4,0,-419
O=C1CCCc2c1[nH]c1ccc(CN3CCCCC3)cc21,-12,38*,-15,0,-3,0,29*
Cc1c(C2(O)CCCCC2)[nH]c2ccc(C(F)(F)F)cc12,-3,-357,-57,14,x,0,-175
Cc1ccc(C(=O)CSc2nnc(COc3cc(C)cc(C)c3)o2)cc1,-35,36*,6,6,-1,2,55*
COc1ccc(C=C(C(C)=O)C(C)=O)cc1OC,-3,43*,-9,2,0,0,30*
O=[N+]([O-])c1cc(-c2cnc3ccccc3n2)ccc1Oc1ccc(Cl)cc1,-42,-5,-9,5,2,0,x
Cc1ccc2c(c1)COc1c3ccc(C(=O)NC(C)C)cc3nn1-2,-115,-320,-120,-2,1,1,-313
Cc1cccc(C(=O)n2c(=S)nc3ccccn32)c1,-100,-337,-132,-1,1,0,-291
CC(=O)c1cccc(S(=O)(=O)Nc2cc(C(F)(F)F)ccc2N2CCOCC2)c1,-20,39*,11,0,0,0,32*
S=c1nc2ccccc2c2nc(-c3ccccc3Cl)[nH]n12,-12,-17,-7,2,5,0,x
COC(=O)c1ccccc1NC(=S)NC(=O)c1ccc2c(c1)OCO2,-6,46*,1,-1,x,0,9
COc1ccc(N(CC(=O)N2CCN(c3ccc(Cl)cc3)CC2)S(=O)(=O)c2c(C)n[nH]c2C)cc1,8,37*,14,-1,0,0,32*
CCOCCCNC(=O)C(NC(=O)c1ccc2c(c1)OCO2)c1ccc(Cl)cc1 (stereo not given),-1,15,-6,1,-3,0,x
O=C(c1cc(COc2cccc3cccnc23)on1)N1CCC[C@H]1CO,-16,x,x,0,x,0,x
Cc1ccc2c(c1)cc(C(=O)NCc1ccccc1)n2C,-11,i,-49,1,7,0,i
Clc1ncccc1OCc1ccccc1,-11,-23,-16,3,2,0,x
C=CCOc1ccccc1CN1CCC(n2nccc2NC(=O)C2CC2)CC1,2,18,-7,0,x,0,x
O=C1c2ccccc2C(=O)C1c1ccc2ccccc2n1,-95,-253,-56,-1,-3,0,-381
CSCCC(NC(=O)c1cccc([N+](=O)[O-])c1)c1nc2ccccc2[nH]1 (stereo not given),-20,-12,3,6,-4,0,x
SMILES,NR2E3 ag-1,697 NFkB inh,Jurkat NFkB inh,MPTP block,NR2E3 ag-2,aDG glyco up,697 NFkB conf
COC(=O)CC1(C(=O)OC)Oc2ccccc2C(=O)N1c1ccc(F)cc1F (stereo not given),-2,3,10,2,-3,0,x
Cc1ccc(NC(=O)C2CC(Cl)=CCC2C(=O)O)c([N+](=O)[O-])c1 (stereo not given),-18,12,-7,1,2,-1,x
Cc1c(N/N=C(\C#N)C(=O)c2ccc(Cl)cc2)c(=O)n(-c2ccccc2)n1C,17,x,x,10,1,2,x
COc1ccc(NC(=O)[C@H](Cc2c[nH]c3ccccc23)NC(=O)[C@@H]2Cc3ccccc3CN2)cc1,7,-238,-36,1,3,0,x
COc1ccccc1N(Cc1ccccc1)S(=O)(=O)c1cccc(C(=O)Nc2cc(C)ccn2)c1,-131,-412,-94,1,0,0,-446
Cc1ccc(S(=O)(=O)N(CC(=O)Nc2ccccc2C(=O)O)c2ccccc2C)cc1,2,7,6,0,3,0,x
Cc1[nH]c2ccccc2c1/C=N/Nc1nc(Nc2ccccc2)nc(N2CCOCC2)n1,43,49*,49,1,-2,0,55*
Cc1cc(NC(=O)COC(=O)C2CC(=O)N(c3ccc(Cl)cc3)C2)no1 (stereo not given),-7,12,0,-2,2,0,x
O=C(Nc1cccc(Br)c1)c1ccc2c(c1)SC1=NS(=O)(=O)CCN12,-3,46*,-1,0,3,0,41*
COc1ccc2cc(-c3cc(C(=O)O)c4ccccc4n3)ccc2c1,-97,-344,-19,3,0,0,-351
O=C(COc1ccccc1[N+](=O)[O-])N1CCC(Cc2ccccc2)CC1,-13,-2,4,-2,0,0,x
O=C(Cc1cccc(NC(=O)C2CCN(C(=O)C3CCCCC3)CC2)c1)Nc1cccc(C(=O)N2CCOCC2)c1,21,x,x,-1,x,0,x
O=C(COC(=O)c1cc([N+](=O)[O-])ccc1N1CCOCC1)c1ccc(Br)cc1,-16,-16,13,0,4,0,x
Cc1noc(COc2ccccc2OCC(N)=O)c1Cl,-13,38*,-3,-1,-2,0,25
CCn1cc(C(=O)O)c(=O)c2cc(F)c(N3CCN(C(=S)NC(=O)c4ccc(Br)cc4)CC3)cc21,-26,38*,-21,1,2,0,11
O=C(COC(=O)C1CCN(S(=O)(=O)c2ccc3c(c2)OCCO3)CC1)NC1CCCCC1,-15,36*,8,-1,3,0,10
O=C(NC1CCCN(Cc2ccc(Cl)cc2)C1)c1c(F)ccc(F)c1F (stereo not given),27,-3,3,1,1,0,x
NC(=O)CCCn1c(C(=O)c2cc(Cl)c(N)c(Cl)c2)c2ccc([N+](=O)[O-])cc2[n+]1[O-],2,-314,25,-2,3,0,-335
Cc1nn2cc(-c3ccc(-c4ccccc4)cc3)nc2s1,-120,-331,-107,2,1,2,-328

# Screens: PubChem, several laboratories
